Data: ChEMBL document CHEMBL1123566, “Synthesis and cardiac electrophysiological activity of 2- and 3-[(substituted phenyl)alkyl]quinuclidines. Structure-activity relationships” (1987)
Several values for one entry are separate records, joined by “and”; a condition that tells them apart may be missing. Equal entries are not always repeated.

Tests used:
Canis familiaris [1] = assay: Conduction time was determined by intraduodenal administration of two dosages of 10 mg/kg (low dose) of compound in anesthetized dogs. Value was reported for experiment 2; type: functional, Canis lupus familiaris
Summary of the method: (§1)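 Anesthetized dogs; compound given intraduodenally, generally as two doses, the second a cumulative (high) dose. LV functional refractory period and conduction time measured 15, 30 and 45 min after dosing; heart rate and blood pressure measured during nonpacing intervals. Values are % change from control, given per individual animal. Active if FRP or CT prolonged by ≥12%.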

Canis familiaris [2] = assay: Conduction time was determined by intraduodenal administration of two dosages of 10 mg/kg(high dose) of compound in anesthetized dogs. Value was reported for experiment 1; type: functional, Canis lupus familiaris; summary of the method: as §1
Canis familiaris [3] = assay: Conduction time was determined by intraduodenal administration of two dosages of 20 mg/kg (high dose) of compound in anesthetized dogs. Value was reported for experiment 2; type: functional, Canis lupus familiaris; summary of the method: as §1
Canis familiaris [4] = assay: Conduction time was determined by intraduodenal administration of two dosages of 3 mg/kg (low dose) of compound in anesthetized dogs. Value was reported for experiment 1; type: functional, Canis lupus familiaris; summary of the method: as §1
Canis familiaris [5] = assay: Heart rate was determined by intraduodenal administration of two dosages of 20 mg/kg of (high dose) compound in anesthetized dogs. Value was reported for experiment 2; type: functional, Canis lupus familiaris; summary of the method: as §1
Canis familiaris [6] = assay: Heart rate was determined by intraduodenal administration of two dosages of 3 mg/kg of (low dose) compound in anesthetized dogs. Value was reported for experiment 1; type: functional, Canis lupus familiaris; summary of the method: as §1
Canis familiaris [7] = assay: Left ventricular refractory period was determined by intraduodenal administration of two dosages of 20 mg/kg of (high dose) compound in anesthetized dogs. Value was reported for experiment 2; type: functional, Canis lupus familiaris, Cardiac ventricle
Canis familiaris [8] = assay: Heart rate was determined by intraduodenal administration of two dosages of 10 mg/kg of (high dose) compound in anesthetized dogs. Value was reported for experiment 1; type: functional, Canis lupus familiaris; summary of the method: as §1
Canis familiaris [9] = assay: Heart rate was determined by intraduodenal administration of two dosages of 10 mg/kg of (low dose) compound in anesthetized dogs. Value was reported for experiment 2; type: functional, Canis lupus familiaris; summary of the method: as §1
Canis familiaris [10] = assay: Left ventricular refractory period was determined by intraduodenal administration of two dosages of 10 mg/kg of (high dose) compound in anesthetized dogs. Value was reported for experiment 1; type: functional, Canis lupus familiaris, Cardiac ventricle
Summary of the method: (§2)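 Anesthetized dogs received two intraduodenal doses, the second cumulative (low dose/high dose). Left ventricular FRP and CT were measured 15, 30 and 45 min after dosing. Heart rate and mean blood pressure were taken during nonpacing intervals. Values are percent change from control. The vehicle was 5% dextrose in water/tragacanth. Activity was defined as ≥12% prolongation of FRP or CT.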

Canis familiaris [11] = assay: Left ventricular refractory period was determined by intraduodenal administration of two dosages of 10 mg/kg of (low dose) compound in anesthetized dogs. Value was reported for experiment 2; type: functional, Canis lupus familiaris, Cardiac ventricle; summary of the method: as §2
Canis familiaris [12] = assay: Left ventricular refractory period was determined by intraduodenal administration of two dosages of 3 mg/kg of (low dose) compound in anesthetized dogs. Value was reported for experiment 1; type: functional, Canis lupus familiaris, Cardiac ventricle; summary of the method: as §2
Canis familiaris [13] = assay: Left ventricular refractory period was determined by intravenous administration of two dosages of 3 mg/kg of compound in anesthetized dogs. Value was reported for experiment 1; type: functional, Canis lupus familiaris, Cardiac ventricle
Canis familiaris [14] = assay: Left ventricular refractory period was determined by intravenous administration of two dosages of 3 mg/kg of compound in anesthetized dogs. Value was reported for experiment 2; type: functional, Canis lupus familiaris, Cardiac ventricle
Canis familiaris [15] = assay: Mean arterial blood pressure was determined by intraduodenal administration of two dosages of 10 mg/kg of (high dose) compound in anesthetized dogs. Value was reported for experiment 1; type: functional, Canis lupus familiaris; summary of the method: as §2
Canis familiaris [16] = assay: Mean arterial blood pressure was determined by intraduodenal administration of two dosages of 20 mg/kg of (high dose) compound in anesthetized dogs. Value was reported for experiment 2; type: functional, Canis lupus familiaris
Canis familiaris [17] = assay: Mean arterial blood pressure was determined by intraduodenal administration of two dosages of 3 mg/kg of (low dose) compound in anesthetized dogs. Value was reported for experiment 1; type: functional, Canis lupus familiaris; summary of the method: as §2
Canis familiaris [18] = species: Canis familiaris; assay: In vitro electrophysiological evaluation in canine cardiac Purkinje fibres reported as percent change Vmax concentration range of 0.1-100 uM; type: functional; settings: Canis lupus familiaris; Purkinje fiber
Summary of the method: (§3)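 Canine cardiac Purkinje fibres, intracellular microelectrode recording, paced at a basic cycle length of 1 s. APD95 and Vmax read simultaneously. Compound: 10 mM stock in deionized water, diluted into Tyrode's solution, tested over the stated concentration range. Each fibre used once as its own control. Result is % change from control, given at 10 µM or as the maximum with its concentration. M = <10% decrease or an increase in Vmax.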

Canis familiaris [19] = species: Canis familiaris; assay: In vitro electrophysiological evaluation in canine cardiac Purkinje fibres reported as percent change Vmax concentration range of 0.1-100 uM; Minimal (<IO%increase or a decrease in CT); type: functional; settings: Canis lupus familiaris; Purkinje fiber; summary of the method: as §3
Canis familiaris [20] = species: Canis familiaris; assay: In vitro electrophysiological evaluation in canine cardiac Purkinje fibres reported as percent change Vmax concentration range of 0.1-10 uM; Minimal (<IO%increase or a decrease in CT); type: functional; settings: Canis lupus familiaris; Purkinje fiber; summary of the method: as §3
Canis familiaris [21] = species: Canis familiaris; assay: In vitro electrophysiological activity in canine cardiac Purkinje fibres given as maximum % change for action potential duration at 0.1-100 uM concentration; type: functional, Canis lupus familiaris, Purkinje fiber
Summary of the method: (§4)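 Canine cardiac Purkinje fibres, intracellular recording at 1 s basic cycle length, over cumulative concentration ranges. Compound 10 mM stock in deionized water diluted into Tyrode's. Each fibre used once as its own control. Value is the maximum % change from control in APD at 95% repolarization, with the concentration where it occurred; both values given if a biphasic response (>20% reversal) occurred.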

Canis familiaris [22] = species: Canis familiaris; assay: In vitro electrophysiological activity in canine cardiac Purkinje fibres given as maximum % change for action potential duration at 0.1-10 uM concentration; type: functional, Canis lupus familiaris, Purkinje fiber; summary of the method: as §4
Canis familiaris [23] = species: Canis familiaris; assay: In vitro electrophysiological evaluation in canine cardiac Purkinje fibres reported as % change for action potential duration at 0.1-10 uM concentration range; type: functional, Canis lupus familiaris, Purkinje fiber; summary of the method: as §3
Canis familiaris [24] = species: Canis familiaris; assay: In vitro electrophysiological evaluation in canine cardiac Purkinje fibres reported as maximum percent change Vmax concentration range of 0.1-100 uM; type: functional; settings: Canis lupus familiaris; Purkinje fiber; summary of the method: as §3
Canis familiaris [25] = species: Canis familiaris; assay: In vitro electrophysiological evaluation in canine cardiac Purkinje fibres reported as maximum percent change Vmax concentration range of 0.1-100 uM; Minimal (<IO%increase or a decrease in CT); type: functional; settings: Canis lupus familiaris; Purkinje fiber; summary of the method: as §3
Canis familiaris [26] = species: Canis familiaris; assay: (§5) In vitro electrophysiological evaluation in canine cardiac Purkinje fibres reported as % change for action potential duration at 0.1-100 uM concentration range; type: functional, Canis lupus familiaris, Purkinje fiber; summary of the method: as §3
Canis familiaris [27] = species: Canis familiaris; assay: as §5; type: functional, Canis lupus familiaris, Purkinje fiber; summary of the method: as §3; remark: listed apart in the source
Canis familiaris [28] = assay: Effective dose administered intravenously to elicit Antiarrhythmic efficacy in anesthetized dogs was reported. Value in parenthesis indicates no. of animals effective at that dose.; type: functional, Canis lupus familiaris, Heart
Summary of the method: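 Dogs are anesthetized and the chest reopened. Stimulating and recording electrodes go on the myocardium. Reproducible PES-induced sustained VT or VF is confirmed first; SVT is ended by burst pacing and VF by DC countershock. Compound is given iv in 0.9% saline and inducibility retested. A dose counts as effective when SVT/VF cannot be reinduced in two of three animals.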

Canis familiaris [29] = assay: Mean arterial blood pressure was determined by intraduodenal administration of two dosages of 10 mg/kg of (low dose) compound in anesthetized dogs. Value was reported for experiment 2; type: functional, Canis lupus familiaris

Cl.Clc1ccc(C/C=C2\CN3CCC2CC3)cc1
CT (Canis familiaris [1]): 0% | CT (Canis familiaris [2]): 3% | CT (Canis familiaris [3]): -4% | CT (Canis familiaris [4]): 0% | HR (Canis familiaris [5]): 1% | HR (Canis familiaris [6]): -2% | LV FRP (Canis familiaris [7]): 2% | HR (Canis familiaris [8]): 4% | HR (Canis familiaris [9]): -1% | LV FRP (Canis familiaris [10]): 3% | LV FRP (Canis familiaris [11]): 3% | LV FRP (Canis familiaris [12]): 5% | LV FRP (Canis familiaris [13]): 17% | LV FRP (Canis familiaris [14]): 15% | Mean blood pressure (Canis familiaris [15]): 25% | Mean blood pressure (Canis familiaris [16]): 12% | Mean blood pressure (Canis familiaris [17]): 19% | Vmax (Canis familiaris [18]): -12% | Vmax (Canis familiaris [19]): < 10% | Vmax (Canis familiaris [20]): < 10% | APD95 (Canis familiaris [21]): 35% and 50% | APD95 (Canis familiaris [22]): 29% | APD95 (Canis familiaris [23]): 29% | Vmax (Canis familiaris [24]): -59% | Vmax (Canis familiaris [25]): < 10% | APD95 (Canis familiaris [26]): 50% | APD95 (Canis familiaris [27]): 16% | Effective dose (Canis familiaris [28]): 0.1 mg/kg and 0.3 mg/kg | Mean blood pressure (Canis familiaris [29]): 12%
